Key:
[1] = Half life in Sprague-Dawley rat at 5 mg/kg, po; assay type: ADME, organism-based; set-up: dose 5 mg/kg, route oral; settings: in vivo
Method in brief: (§1)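 Sprague–Dawley rats dosed 5 mg/kg iv and 5 mg/kg orally as n-in-1 cassette. Plasma levels measured by LC/MS/MS.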

[2] = organism: Mus musculus; experiment: Inhibition of LPS-induced TNFalpha production in mouse endotoxemia model after 1 hr; assay type: functional
Method in brief: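 Mice given lipopolysaccharide together with graded oral gavage doses of inhibitor at t = 0 h. Animals euthanized 1 h post-dose and whole blood taken by cardiac puncture. TNF-α measured in plasma. ED50 calculated from the dose–response.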

[3] = Oral bioavailability in Beagle dog; assay type: ADME, organism-based, Canis lupus familiaris; settings: in vivo
[4] = Apparent permeability across human Caco-2 cells; assay type: ADME, cell-based
[5] = Clearance in Sprague-Dawley rat at 5 mg/kg, iv; assay type: ADME, organism-based; set-up: dose 5 mg/kg, route intravenous; settings: in vivo; method in brief: as §1
[6] = Volume of distribution at steady state in Sprague-Dawley rat at 5 mg/kg, iv; assay type: ADME, organism-based; set-up: dose 5 mg/kg, route intravenous; settings: in vivo, read-out: Vdss; method in brief: as §1
[7] = target: Disintegrin and metalloproteinase domain-containing protein 17 (Sus scrofa, UniProt O77636)
Chain of Disintegrin and metalloproteinase domain-containing protein 17 (O77636 whole entry, the tested form may be a part): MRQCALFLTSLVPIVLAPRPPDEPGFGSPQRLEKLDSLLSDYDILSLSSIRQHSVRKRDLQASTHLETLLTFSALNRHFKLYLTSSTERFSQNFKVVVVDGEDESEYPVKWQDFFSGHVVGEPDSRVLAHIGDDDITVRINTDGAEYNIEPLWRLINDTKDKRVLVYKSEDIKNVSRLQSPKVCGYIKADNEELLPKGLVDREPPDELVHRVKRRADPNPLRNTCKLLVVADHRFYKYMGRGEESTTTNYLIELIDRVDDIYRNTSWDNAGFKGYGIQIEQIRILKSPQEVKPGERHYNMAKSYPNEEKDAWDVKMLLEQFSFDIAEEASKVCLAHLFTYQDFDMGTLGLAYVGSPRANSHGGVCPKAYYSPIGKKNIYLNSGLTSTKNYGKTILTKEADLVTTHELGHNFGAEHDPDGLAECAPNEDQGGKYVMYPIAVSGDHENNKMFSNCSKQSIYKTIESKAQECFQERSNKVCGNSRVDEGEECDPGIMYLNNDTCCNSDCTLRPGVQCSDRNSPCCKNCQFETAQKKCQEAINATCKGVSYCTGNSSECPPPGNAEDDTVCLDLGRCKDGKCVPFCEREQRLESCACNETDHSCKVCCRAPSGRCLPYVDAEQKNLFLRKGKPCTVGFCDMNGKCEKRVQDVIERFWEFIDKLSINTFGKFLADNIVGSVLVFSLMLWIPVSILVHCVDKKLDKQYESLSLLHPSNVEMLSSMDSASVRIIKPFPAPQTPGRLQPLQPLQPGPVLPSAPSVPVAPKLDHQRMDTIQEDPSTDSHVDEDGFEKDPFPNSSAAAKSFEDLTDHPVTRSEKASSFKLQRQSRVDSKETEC

[8] = target: Matrix metalloproteinase-9 (Homo sapiens, UniProt P14780); experiment: Inhibition of MMP9
Chain of Matrix metalloproteinase-9 (P14780 whole entry): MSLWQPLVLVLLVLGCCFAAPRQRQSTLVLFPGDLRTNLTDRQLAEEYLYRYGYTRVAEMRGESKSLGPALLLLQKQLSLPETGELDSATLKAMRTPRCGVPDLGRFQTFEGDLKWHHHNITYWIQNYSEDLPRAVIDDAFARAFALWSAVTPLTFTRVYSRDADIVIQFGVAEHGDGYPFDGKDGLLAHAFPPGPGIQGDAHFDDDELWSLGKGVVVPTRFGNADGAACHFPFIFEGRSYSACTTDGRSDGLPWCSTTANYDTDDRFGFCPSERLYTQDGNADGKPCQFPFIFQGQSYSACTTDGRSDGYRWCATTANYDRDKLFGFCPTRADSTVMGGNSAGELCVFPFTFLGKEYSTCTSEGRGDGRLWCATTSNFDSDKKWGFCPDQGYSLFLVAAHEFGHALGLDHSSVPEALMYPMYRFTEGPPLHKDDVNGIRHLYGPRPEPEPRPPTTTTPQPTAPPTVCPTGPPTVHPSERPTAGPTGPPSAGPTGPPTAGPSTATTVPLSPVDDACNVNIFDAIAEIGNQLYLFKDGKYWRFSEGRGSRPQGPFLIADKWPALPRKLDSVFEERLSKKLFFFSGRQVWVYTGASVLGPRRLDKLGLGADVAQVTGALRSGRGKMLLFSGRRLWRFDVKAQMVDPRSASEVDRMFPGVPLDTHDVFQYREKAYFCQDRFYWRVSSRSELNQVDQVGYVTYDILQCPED

[9] = Half life in Sprague-Dawley rat at 5 mg/kg, iv; assay type: ADME, organism-based; set-up: dose 5 mg/kg, route intravenous; settings: in vivo; method in brief: as §1
[10] = Tmax in Sprague-Dawley rat at 5 mg/kg, po; assay type: ADME, organism-based; set-up: dose 5 mg/kg, route oral; settings: in vivo; method in brief: as §1
[11] = target: T1, Interstitial collagenase (Homo sapiens, UniProt P03956); experiment: Inhibition of MMP1
T1 sequence (P03956 whole entry): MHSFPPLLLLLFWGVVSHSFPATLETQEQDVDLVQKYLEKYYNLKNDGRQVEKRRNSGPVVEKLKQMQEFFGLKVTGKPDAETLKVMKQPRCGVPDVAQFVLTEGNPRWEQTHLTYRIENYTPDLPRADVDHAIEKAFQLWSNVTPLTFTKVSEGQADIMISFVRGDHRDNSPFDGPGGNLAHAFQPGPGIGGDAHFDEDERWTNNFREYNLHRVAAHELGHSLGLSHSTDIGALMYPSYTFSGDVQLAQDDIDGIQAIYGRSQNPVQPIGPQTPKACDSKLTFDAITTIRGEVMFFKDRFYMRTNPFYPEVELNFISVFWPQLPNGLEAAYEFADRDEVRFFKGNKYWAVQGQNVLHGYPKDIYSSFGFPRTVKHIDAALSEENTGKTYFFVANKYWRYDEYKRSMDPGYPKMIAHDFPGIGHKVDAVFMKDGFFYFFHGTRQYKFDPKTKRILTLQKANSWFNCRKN

[12] = target: 72 kDa type IV collagenase (Homo sapiens, UniProt P08253); experiment: Inhibition of MMP2
Chain of 72 kDa type IV collagenase (P08253 whole entry): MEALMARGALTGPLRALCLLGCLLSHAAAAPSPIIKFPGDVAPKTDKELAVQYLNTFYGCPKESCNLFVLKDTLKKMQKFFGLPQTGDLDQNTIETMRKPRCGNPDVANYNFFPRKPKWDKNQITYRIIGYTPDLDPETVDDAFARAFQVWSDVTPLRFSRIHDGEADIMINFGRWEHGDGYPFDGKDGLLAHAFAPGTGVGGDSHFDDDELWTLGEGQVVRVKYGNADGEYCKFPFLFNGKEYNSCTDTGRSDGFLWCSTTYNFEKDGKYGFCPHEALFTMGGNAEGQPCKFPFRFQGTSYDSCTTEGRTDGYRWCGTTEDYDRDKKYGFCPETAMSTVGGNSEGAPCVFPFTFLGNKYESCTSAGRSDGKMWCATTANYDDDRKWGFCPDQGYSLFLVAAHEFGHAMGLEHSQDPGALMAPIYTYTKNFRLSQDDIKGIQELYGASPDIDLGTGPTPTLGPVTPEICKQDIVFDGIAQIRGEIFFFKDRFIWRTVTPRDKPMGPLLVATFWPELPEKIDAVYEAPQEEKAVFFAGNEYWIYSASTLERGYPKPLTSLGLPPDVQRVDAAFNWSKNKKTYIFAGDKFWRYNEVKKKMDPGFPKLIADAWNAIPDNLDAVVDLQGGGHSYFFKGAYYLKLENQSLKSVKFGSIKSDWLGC

[13] = AUC in Sprague-Dawley rat at 5 mg/kg, iv; assay type: ADME, organism-based; set-up: dose 5 mg/kg, route intravenous; settings: plasma; method in brief: as §1
[14] = AUC in Sprague-Dawley rat at 5 mg/kg, po; assay type: ADME, organism-based; set-up: dose 5 mg/kg, route oral; settings: plasma; method in brief: as §1
[15] = Bioavailability in Sprague-Dawley rat at 5 mg/kg, po; assay type: ADME, organism-based; settings: in vivo; method in brief: as §1
[16] = test system: Blood; experiment: Inhibition of LPS-induced TNFalpha production in human whole blood; assay type: functional, tissue-based

SMILES	half-life [1]	ED50 [2]	bioavailability [3]	Papp [4]	clearance [5]	Vd [6]	IC50 [7]	Ki [8]	half-life [9]	Tmax [10]	Ki [11]	Ki [12]	AUC [13]	AUC [14]	bioavailability [15]	IC50 [16]
Cc1cc(COc2ccc(C(=O)N[C@@H]3C[C@@]4(CCCO4)C[C@@H]3C(=O)NO)cc2)c2ccccc2n1	1.3 h	1 mg/kg	68%	5.7 ×10⁻⁶ cm/s	11.7 mL/min/kg	0.3 L/kg	1 nM	1450 nM	4.2 h	0.1 h	> 4950 nM	1360 nM	12.6 µM·h	3.93 µM·h	31%	108 nM
Cc1cc(COc2ccc(C(=O)N[C@@H]3C[C@]4(CCCO4)C[C@@H]3C(=O)NO)cc2)c2ccccc2n1	1.9 h			1.5 ×10⁻⁶ cm/s	13.3 mL/min/kg	1.4 L/kg	1 nM	1250 nM	6.9 h	0.25 h	> 4950 nM	1920 nM	10.9 µM·h	3.85 µM·h	35%	143 nM

Reference: ChEMBL document CHEMBL1141487, “Alpha,Beta-cyclic-beta-benzamido hydroxamic acids: Novel oxaspiro[4.4]nonane templates for the discovery of potent, selective, orally bioavailable inhibitors of tumor necrosis factor-alpha converting enzyme (TACE)” (Bioorg Med Chem Lett, 2008)
